From PMC6357737 (Science Advances, 2019)
Values belong to the molecule of their own block, whether it stands above or below them.

Experiments:
Caki-2 = test: Proliferation assay of RCC line Caki-2; format: cell-based, human; conditions: Caki-2, 2 days
Method in brief: (§1)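 Lines were kept in RPMI-1640/10% FBS and plated 1 day before treatment. Seeding per well: Caki-2 and A704 at 2.0 × 10^4; 786-O, A498, 769-P and ACHN at 1.0 × 10^4; RCC4+vec at 0.7 × 10^4; RCC4+VHL at 0.8 × 10^4. Two days after dosing, cells were stained with Hoechst 33342 (2 μg/ml, 1 h) and counted by imaging.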

ACHN = test: Proliferation assay of RCC line ACHN; format: cell-based, human; conditions: 2 days
Method in brief: as §1

Bmal1-dLuc U2OS cells = test: Cell-based circadian assay, Bmal1-dLuc reporter; parameters: species or system human
Method in brief: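 Stable U2OS Bmal1-dLuc cells were seeded at 3000 per well in DMEM/10% FBS. After 2 days, B27/HEPES explant medium with 0.2 or 1 mM luciferin (pH 7.2) was added, plus compound (final 0.7% DMSO). Luminescence was read every 100 min for 5 days, first day excluded. Period came from curve fitting; intensity was averaged over the run; n = 4. LogEC50 was from sigmoidal fits of threefold 12-point series.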

A704 = test: Proliferation assay of RCC line A704; format: cell-based, human; conditions: A704, 2 days
Method in brief: as §1

MLL-AF9 leukemia cells = test: Proliferation assay of MLL-AF9 leukemia cells; format: cell-based; conditions: mouse MLL-AF9 leukemia cells, 2 days
Method in brief: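 GFP-positive MLL-AF9 leukemia cells were taken from leukemic mouse bone marrow and kept in IMDM/10% FBS with SCF 20 ng/ml and mIL-3, mIL-6 and GM-CSF at 10 ng/ml each. Cells were plated at 2.0 × 10^4 per well with compound, incubated at 37°C for 2 days, then counted by flow cytometry.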

786-O = test: Proliferation assay of RCC line 786-O; format: cell-based, human; conditions: 2 days
Method in brief: as §1

A498 = test: Proliferation assay of RCC line A498; format: cell-based, human; conditions: A498, 2 days
Method in brief: as §1

RCC4+VHL = test: Proliferation assay of RCC line RCC4+VHL; format: cell-based, human; conditions: 2 days
Method in brief: as §1

GSK-3β = GSK-3β (Homo sapiens, UniProt P49841); test: Kinase profiling; format: biochemical; conditions: 5 μM
Chain of GSK-3β (P49841 whole entry): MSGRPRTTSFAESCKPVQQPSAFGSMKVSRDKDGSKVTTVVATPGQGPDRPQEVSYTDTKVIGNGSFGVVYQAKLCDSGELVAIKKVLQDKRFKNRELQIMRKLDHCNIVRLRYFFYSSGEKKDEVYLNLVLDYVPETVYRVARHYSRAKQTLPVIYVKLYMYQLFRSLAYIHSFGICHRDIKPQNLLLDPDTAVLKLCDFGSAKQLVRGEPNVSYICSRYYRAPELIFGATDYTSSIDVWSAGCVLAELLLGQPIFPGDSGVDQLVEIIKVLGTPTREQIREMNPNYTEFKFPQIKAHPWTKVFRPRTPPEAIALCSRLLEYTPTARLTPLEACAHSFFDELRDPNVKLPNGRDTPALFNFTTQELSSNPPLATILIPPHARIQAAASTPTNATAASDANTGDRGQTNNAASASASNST

CRY1 = CRY1 (Mus musculus, UniProt P97784); test: CRY1 degradation assay; format: cell-based; conditions: CRY1-LUC HEK293 cells, 24 h
Chain of CRY1 (P97784 whole entry): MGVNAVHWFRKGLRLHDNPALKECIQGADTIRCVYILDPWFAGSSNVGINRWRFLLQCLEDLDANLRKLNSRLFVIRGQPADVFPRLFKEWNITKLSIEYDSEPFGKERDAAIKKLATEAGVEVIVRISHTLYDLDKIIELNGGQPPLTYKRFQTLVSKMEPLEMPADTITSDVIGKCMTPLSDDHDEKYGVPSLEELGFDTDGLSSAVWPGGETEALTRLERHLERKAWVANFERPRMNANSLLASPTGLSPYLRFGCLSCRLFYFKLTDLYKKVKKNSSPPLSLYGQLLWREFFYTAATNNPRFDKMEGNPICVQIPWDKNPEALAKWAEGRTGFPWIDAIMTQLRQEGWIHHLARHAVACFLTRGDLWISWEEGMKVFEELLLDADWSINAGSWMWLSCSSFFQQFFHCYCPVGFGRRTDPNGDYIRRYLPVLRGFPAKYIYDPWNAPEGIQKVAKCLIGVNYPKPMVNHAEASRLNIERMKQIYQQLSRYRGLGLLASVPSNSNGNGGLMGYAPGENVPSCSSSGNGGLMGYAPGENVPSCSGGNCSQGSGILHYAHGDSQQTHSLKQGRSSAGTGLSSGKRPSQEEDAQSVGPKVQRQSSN

[1] = test system: MLL-AF9 tissues (spleen and bone marrow explants); format: cell-based, mouse; conditions: MLL-AF9 tissues relative to the control
Method in brief: (§2)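 Explants: spleen and bone marrow from transplant mice. MLL-AF9 leukemia cells derived from Per2::Luc bone marrow were serially transplanted into nonreporter C57BL/6J mice. Controls were C57BL/6J recipients of Per2::Luc bone marrow, used 3 months later. Tissue was cultured in luciferin explant medium with compound (0.24% DMSO final). Luminescence was read every 30 min for 5 days, first day excluded. Period was curve-fitted; intensity was averaged over the run. MLL-AF9 n = 11; control n = 10 to 20.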

CK2 [2] = biological target: T1, CK2 (Homo sapiens, UniProt P19784+P68400); test: Cellular CK2 activity, anti-phospho CK2 substrate immunoblot, U2OS; format: cell-based; conditions: U2OS cells, 24 hours, concentrations similar to those that affected circadian period
T1 sequence (P68400 whole entry): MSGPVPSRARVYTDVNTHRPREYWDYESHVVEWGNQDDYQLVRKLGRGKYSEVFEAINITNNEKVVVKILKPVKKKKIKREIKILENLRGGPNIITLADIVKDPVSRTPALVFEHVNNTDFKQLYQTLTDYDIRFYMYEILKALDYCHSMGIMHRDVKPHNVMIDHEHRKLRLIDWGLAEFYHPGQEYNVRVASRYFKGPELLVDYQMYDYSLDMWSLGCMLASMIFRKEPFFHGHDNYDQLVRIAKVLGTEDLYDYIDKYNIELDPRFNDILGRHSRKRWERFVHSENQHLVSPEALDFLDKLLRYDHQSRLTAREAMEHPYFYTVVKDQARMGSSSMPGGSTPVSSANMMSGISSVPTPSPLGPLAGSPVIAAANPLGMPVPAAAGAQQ
T1 sequence (P19784 whole entry): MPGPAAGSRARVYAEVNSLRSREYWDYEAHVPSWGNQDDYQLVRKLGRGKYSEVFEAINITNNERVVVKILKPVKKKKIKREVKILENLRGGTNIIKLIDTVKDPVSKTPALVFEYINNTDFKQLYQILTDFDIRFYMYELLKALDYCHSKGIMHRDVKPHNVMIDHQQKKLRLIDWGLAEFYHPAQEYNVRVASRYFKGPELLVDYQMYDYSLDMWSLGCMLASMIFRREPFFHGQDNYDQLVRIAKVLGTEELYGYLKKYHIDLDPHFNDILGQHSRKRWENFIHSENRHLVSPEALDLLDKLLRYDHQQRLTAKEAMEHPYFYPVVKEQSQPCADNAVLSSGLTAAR
T1 sequence (P67870 whole entry partner): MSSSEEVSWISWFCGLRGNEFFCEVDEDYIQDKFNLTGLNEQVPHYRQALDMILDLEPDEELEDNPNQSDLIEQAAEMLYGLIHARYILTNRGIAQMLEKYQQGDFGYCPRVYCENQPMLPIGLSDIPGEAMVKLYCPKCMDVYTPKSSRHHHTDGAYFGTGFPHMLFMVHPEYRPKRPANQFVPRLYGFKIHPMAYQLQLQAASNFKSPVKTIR

CK2 [3] = biological target: CK2 (Homo sapiens, UniProt P68400); test: biochemical
Chain of CK2 (Homo sapiens, UniProt P68400) (P68400 whole entry): as the sequence (P68400 whole entry) above
Chain of CK2 (Homo sapiens, UniProt P68400) (P67870 whole entry partner): as the sequence (P67870 whole entry partner) above

769-P = test: Proliferation assay of RCC line 769-P; format: cell-based, human; conditions: 2 days
Method in brief: as §1

PER2 = test: Phosphoproteomics of Flag-tagged PER2 in HEK293T cells; format: cell-based, mouse; conditions: full-length PER2, 8 μM, 24 h (table S1)
Method in brief: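 HEK293T cells were reverse-transfected (Lipofectamine 2000) with C-terminal 3XFlag-tagged mouse PER2 plus CK2α. After 24 h, they received 0 or 8 μM compound for 24 h. Lysis was in 1% NP-40 buffer (pH 8.0) with phosphatase inhibitors, followed by anti-Flag immunoprecipitation and LC-MS/MS after four-protease digestion. Phosphorylation was expressed as phosphopeptide/total peptide spectra, and the effect as the treated/control ratio.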

Per2-dLuc U2OS cells = test: Cell-based circadian assay, Per2-dLuc reporter; parameters: species or system human
[4] = test system: cells differentiated from Per2::LucSV knock-in ES cells; test: Circadian assay in differentiated ES cells; format: cell-based, mouse
Method in brief: (§3)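 ES cells were kept on feeder fibroblasts; Per2 was disrupted by CRISPR-Cas9 in Bmal1-Luc ES cells. Embryoid bodies formed over 2 days in low-attachment wells, then grew 26 days on gelatin. On day 28, cells got 100 nM dexamethasone for 1 h, then 0.2 mM luciferin with compound. Luminescence was integrated 1 min every 20 min; period came from sine-wave fitting. Replicates: Per2::LucSV n = 4; Per2 knockout versus wild-type n = 3 to 4.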

PIM2 = PIM2 (Homo sapiens, UniProt Q9P1W9); test: In vitro PIM2 kinase assay; format: biochemical
Chain of PIM2 (Q9P1W9 whole entry): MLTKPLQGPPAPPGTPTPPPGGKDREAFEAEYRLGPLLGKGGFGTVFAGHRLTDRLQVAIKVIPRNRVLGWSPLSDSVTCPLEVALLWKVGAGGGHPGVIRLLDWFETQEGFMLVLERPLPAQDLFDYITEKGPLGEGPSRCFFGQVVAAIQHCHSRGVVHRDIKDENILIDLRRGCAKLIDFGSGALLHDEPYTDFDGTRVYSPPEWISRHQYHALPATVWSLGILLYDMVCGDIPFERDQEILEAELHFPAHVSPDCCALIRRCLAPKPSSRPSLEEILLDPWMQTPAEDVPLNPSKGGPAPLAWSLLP
Method in brief: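 Kinase-Glo assay measuring remaining ATP. Compound was added (final 5% DMSO) and reactions were started with ATP (final 3 μM). PIM2 ran at 30°C for 3 h. The CK2 comparator used CK2 (1.5 ng/μl) with 50 μM substrate peptide in 40 mM tris, 10 mM MgCl2, 0.5 mM DTT, 150 mM NaCl, pH 7.5, at 37°C for 1.5 h.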

CKIδ = CKIδ (Homo sapiens, UniProt P48730); test: In vitro CKIδ kinase assay; format: biochemical
Chain of CKIδ (P48730 whole entry, species assumed): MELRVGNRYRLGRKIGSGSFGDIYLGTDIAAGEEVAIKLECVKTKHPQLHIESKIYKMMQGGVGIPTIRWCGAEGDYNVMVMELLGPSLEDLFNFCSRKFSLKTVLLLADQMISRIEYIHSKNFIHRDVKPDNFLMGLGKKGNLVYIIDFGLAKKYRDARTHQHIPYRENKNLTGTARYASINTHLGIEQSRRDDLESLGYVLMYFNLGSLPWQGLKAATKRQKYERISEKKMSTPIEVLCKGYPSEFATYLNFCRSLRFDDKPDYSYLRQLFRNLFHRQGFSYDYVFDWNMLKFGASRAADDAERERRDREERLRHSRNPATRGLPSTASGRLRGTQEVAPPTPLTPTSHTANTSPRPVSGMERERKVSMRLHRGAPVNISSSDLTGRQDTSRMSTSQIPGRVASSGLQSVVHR

OCI-AML3 = test: Proliferation assay of OCI-AML3 cells; format: cell-based, human; conditions: OCI-AML3, 4 days
Method in brief: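 OCI-AML3 cells were kept in MEM alpha/20% FBS, plated at 1.0 × 10^4 per well with compound, and incubated at 37°C for 4 days. Viability was read with Cell Counting Kit-8.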

BMAL1 S90 = BMAL1 S90 phosphorylation immunoblot in NIH-3T3 cells; format: cell-based, mouse; conditions: 10 μM, different times
Method in brief: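 NIH-3T3 cells were exposed to 10 μM test compound for varying times. Lysates were immunoprecipitated with anti-BMAL1 antibody, then immunoblotted with anti-P-BMAL1-S90 and anti-BMAL1 antibodies. Protein was quantified by Bradford.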

[5] = test system: lung explants from Per2::Luc mice; test: Circadian rhythms in lung explants; format: cell-based, mouse
Method in brief: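 Lung pieces from Per2::Luc knock-in mice were cultured in luciferin-containing explant medium with compound (final 0.24% DMSO). Luminescence was recorded every 30 min for 5 days, excluding the first day. Period was derived by curve fitting.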

CK2 [6] = biological target: T1, CK2; test: Cellular CK2 activity, anti-phospho CK2 substrate immunoblot, HEK293T; format: cell-based; conditions: HEK293T cells, 24 hours, various concentrations
CLK2 = CLK2 (Homo sapiens, UniProt P49760); test: In vitro CLK2 kinase assay; format: biochemical
Chain of CLK2 (P49760 whole entry): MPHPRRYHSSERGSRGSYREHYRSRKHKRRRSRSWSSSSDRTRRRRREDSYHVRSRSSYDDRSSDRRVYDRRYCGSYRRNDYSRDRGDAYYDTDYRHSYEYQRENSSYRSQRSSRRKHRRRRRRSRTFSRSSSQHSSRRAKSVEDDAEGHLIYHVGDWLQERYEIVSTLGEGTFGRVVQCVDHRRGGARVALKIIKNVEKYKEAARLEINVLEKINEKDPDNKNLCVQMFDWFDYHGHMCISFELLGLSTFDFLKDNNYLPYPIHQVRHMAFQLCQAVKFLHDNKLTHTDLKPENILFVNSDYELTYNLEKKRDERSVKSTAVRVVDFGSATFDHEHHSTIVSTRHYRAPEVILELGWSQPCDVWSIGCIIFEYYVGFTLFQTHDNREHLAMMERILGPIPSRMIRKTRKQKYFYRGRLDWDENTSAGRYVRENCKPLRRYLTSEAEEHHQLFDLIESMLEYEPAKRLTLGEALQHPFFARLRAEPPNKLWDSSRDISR

PKA (protein kinase A) = test: Anti-phospho PKA substrate immunoblot, HEK293T; format: cell-based, human; conditions: HEK293T cells, 24 hours
Method in brief: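 HEK293T cells exposed to a range of test compound concentrations for 24 hours. Lysates were immunoblotted with anti-phospho CK2 substrate antibody, then the membrane was reprobed with anti-phospho PKA substrate and anti-β-actin antibodies.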

[7] = test system: Per2 knockout cells differentiated from ES cells; test: Circadian assay in Per2 knockout cells differentiated from Bmal1-Luc ES cells; format: cell-based, mouse
Method in brief: as §3

[8] = test system: control spleen and bone marrow explants; test: Per2::Luc rhythms in control spleen and bone marrow explants; format: cell-based, mouse
Method in brief: as §2

RCC4+vec = test: Proliferation assay of RCC line RCC4+vec; format: cell-based, human; conditions: 2 days
Method in brief: as §1

[9] = biological target: recombinant CK2 (α2β2 tetramer) (Homo sapiens, UniProt P68400); format: binding; conditions: recombinant CK2, agarose-conjugated GO457, immunoblot
Chain of recombinant CK2 (α2β2 tetramer) (P68400 whole entry): as the sequence (P68400 whole entry) above
Chain of recombinant CK2 (α2β2 tetramer) (P67870 whole entry partner): as the sequence (P67870 whole entry partner) above

CKIα = CKIα (Homo sapiens, UniProt P48729); test: In vitro CKIα kinase assay; format: biochemical
Chain of CKIα (P48729 whole entry, species assumed): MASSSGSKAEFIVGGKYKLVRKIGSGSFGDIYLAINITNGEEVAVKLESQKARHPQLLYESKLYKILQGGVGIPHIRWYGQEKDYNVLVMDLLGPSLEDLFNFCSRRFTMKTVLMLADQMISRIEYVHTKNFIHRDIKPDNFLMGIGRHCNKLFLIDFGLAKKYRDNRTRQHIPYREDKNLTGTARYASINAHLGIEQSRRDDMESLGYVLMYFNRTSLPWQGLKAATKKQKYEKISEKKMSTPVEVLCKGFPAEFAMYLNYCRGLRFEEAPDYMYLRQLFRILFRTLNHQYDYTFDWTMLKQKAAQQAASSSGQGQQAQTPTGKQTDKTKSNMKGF

[10] = test system: 59 kinases from a variety of classes; test: Kinase profiling, panel of 60 kinases; format: biochemical; conditions: 5 μM
[11] = test system: CK2α (CSNK2A1), CK2α′ (CSNK2A2), CK2β (CSNK2B), and GSK-3β (GSK3B); format: binding, human; conditions: U2OS cell lysate, 50 μM free compound
Method in brief: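 Unsynchronized confluent U2OS cells (1.6 × 10^8) were Dounce-homogenized in MOPS/EGTA/MgCl2/DTT buffer (pH 7.2) and sonicated. NP-40 was added to 0.5%, and the extract was cleared at 14,000g. Halves were preincubated with 0 or 50 μM free compound (0.5% DMSO) at 4°C for 30 min, then with the agarose-conjugated probe for 1 h. Bound proteins were in-gel digested for nanoLC-MS/MS; two independent experiments.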

[12] = test system: LSK hematopoietic progenitor cells; test: Proliferation assay of LSK hematopoietic progenitor cells; format: cell-based, mouse; conditions: LSK hematopoietic progenitor cells (normal counterpart), 2 days
Method in brief: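 LSK progenitors were maintained in StemSpan with SCF and TPO (100 ng/ml each). Cells were plated at 1.0 × 10^4 per well with compound, held at 37°C for 2 days, then counted by flow cytometry.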

SMILES: O=C(O)c1ccc2c(c1)nc(Nc1cccc(Cl)c1)c1ccncc12 [CX-4945, reference compound]
Cell growth (Caki-2): inhibited growth
Cell growth (ACHN): less of an effect
Effect on luminescence (reporter signal intensity) (Bmal1-dLuc U2OS cells; vs DMSO control): severe reduction in luminescence
Cell growth (A704): less of an effect

SMILES: CN(C)c1nc2c(Br)c(Br)c(Br)c(Br)c2[nH]1 [DMAT, reference compound]
Effect on luminescence (reporter signal intensity) (Bmal1-dLuc U2OS cells; vs DMSO control): severe reduction in luminescence

Effect on GSK-3β activity (GSK-3β): minor effect
CRY1 stabilization in cell-based degradation assay (CRY1): no stabilization of CRY1
Cellular CK2 activity (anti-phospho CK2 substrate antibody) (CK2 [2]): Inhibition of cellular CK2 activity
IC50 (CK2 [3]): 0.007 µM
IC50 (PIM2): 13 µM
IC50 ratio against CK2 over PIM family kinase (PIM2) (PIM2; PIM2 IC50 relative to CK2 IC50): > 1000
Effect on CKIδ activity in vitro (CKIδ): minor effects
IC50 (CLK2): > 50 µM
Signal of anti-phospho PKA substrate antibody (PKA (protein kinase A)): not affected by GO289
Effect on CKIα activity in vitro (CKIα): minor effects
Effect on the activity of 59 kinases [10]: only a moderate or minor effect
SMILES: COc1cc(/C=N/n2c(SC)nnc2-c2ccccc2)c(Br)cc1O [GO289]
Cell growth (MLL-AF9 leukemia cells): significantly reduced growth
Cell growth (786-O): less affected
Cell growth (A498): strongly inhibited
Cell growth (RCC4+VHL): less affected
Cell growth (Caki-2): strongly inhibited
Luminescence intensity of Per2::Luc reporter [1]: severe reduction in luminescence
Cell growth (769-P): strongly inhibited
Phosphorylation of PER2 T12/S13 and S53 (previously reported CK2 sites) (PER2): either unchanged or up-regulated
Effect on circadian period (Per2-dLuc U2OS cells): dose-dependent lengthening of circadian period
Effect on circadian period [4]: lengthened periods
Cell growth (OCI-AML3): sensitive to GO289
BMAL1 S90 phosphorylation (immunoblot) (BMAL1 S90): down-regulation
Effect on circadian period [5]: lengthened periods
Phosphorylation of CK2 substrates (anti-phospho CK2 substrate antibody) (CK2 [6]): reduced by GO289 in a dose-dependent manner
Cell growth (ACHN): less affected
Effect on circadian period (Bmal1-dLuc U2OS cells): dose-dependent lengthening of circadian period
Effect on luminescence (reporter signal intensity) (Bmal1-dLuc U2OS cells; vs DMSO control): little effect on luminescence
Lengthening of circadian period (Bmal1-dLuc U2OS cells; vs DMSO control): more than 12 hours
Period lengthening of Bmal1-Luc rhythms in Per2 knockout vs wild-type cells [7]: slightly enhanced
Effect on circadian period [8]: lengthened circadian period
Cell growth (RCC4+vec): less affected
Competition of CK2 interaction with affinity probe [9]: blocked by increasing concentrations of free GO289
Cell growth (A704): less affected
Competition of protein interactions with affinity probe [11]: blocked by free GO289
Cell growth [12]: much less affected

SMILES: Cc1cc2sc(NC(=O)Cc3ccccc3)nc2cc1Cl [LH846, reference compound]
Phosphorylation of CK2 substrates (anti-phospho CK2 substrate antibody) (CK2 [6]): neither the CKIδ inhibitor LH846 nor the GSK-3 inhibitor CHIR-99021 altered the CK2-specific phosphorylation pattern

CK2 inhibitory activity in vitro (CK2 [3]; in vitro CK2 kinase assay (fig. S5)): complete loss of CK2 inhibition
SMILES: COc1cc(/C(C)=N/n2c(SC)nnc2-c2ccccc2)c(Br)cc1O [compound 27]
